Experimental data pooled from the literature.
Protocols differ between the studies behind these lines.
Target: Phosphorylase b kinase gamma catalytic chain, liver/testis isoform (PHKG2, Homo sapiens, UniProt P15735)
Sequence (P15735 1-406, as in one of the studies): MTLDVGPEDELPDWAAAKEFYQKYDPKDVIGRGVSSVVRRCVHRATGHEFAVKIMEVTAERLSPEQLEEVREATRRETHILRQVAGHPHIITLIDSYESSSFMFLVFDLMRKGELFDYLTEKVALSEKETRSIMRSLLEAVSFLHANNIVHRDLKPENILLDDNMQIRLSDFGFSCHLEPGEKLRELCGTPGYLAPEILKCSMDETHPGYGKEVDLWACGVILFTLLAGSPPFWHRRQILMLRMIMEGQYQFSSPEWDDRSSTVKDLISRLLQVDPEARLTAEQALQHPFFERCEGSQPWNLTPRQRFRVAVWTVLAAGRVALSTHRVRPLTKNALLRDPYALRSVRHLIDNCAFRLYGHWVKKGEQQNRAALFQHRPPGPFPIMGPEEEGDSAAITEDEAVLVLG

| Compound | assay | setting | remaining binding |
| --- | --- | --- | --- |
| N[C@@H]1CCN(c2nccc(-c3cnn4ncccc34)n2)C1 | binding | 1 µM | 84% |
| CS(=O)(=O)N1CCCC(NC(=O)[C@H](CCC2CCCCC2)NC(=O)c2ccc(CNC(=O)c3cnc4ccccn34)cc2)C1 (stereo partly drawn) | cell-free assay, competition with immobilised ligand | 0.1 µM | 100% |
| C=CC(=O)N1CCC(C(=O)NCC(=O)N2CCN(c3nc(-c4cnc(N)nc4C(F)F)nc(N4CCOCC4)n3)CC2)CC1 | binding, competition with immobilised ligand | 1 µM | 89% |
| COc1cnc(Nc2cccc(S(N)(=O)=O)c2)nc1N1CCN(c2ccccc2)C(=O)C1 | binding, competition with immobilised ligand | 1 µM | 100% |
| FC(F)(F)Oc1cccc(-c2cnc3ccc(-c4ccncc4)nn23)c1 | cell-free assay, competition with immobilised ligand | 5 µM | 22% |
| O=C(Nc1c[nH]nc1C(=O)NC1CCNCC1)c1cc(F)cc(F)c1 | binding, competition with immobilised ligand | 1 µM | 100% |
| O=C(c1ccc(Nc2ncc(Cl)c(-c3ccc(Cl)s3)n2)cc1)N1CCC(N2CCCC2)CC1 | binding, competition with immobilised ligand | 1 µM | 66% |
| C[C@@H]1CN(c2cc(-c3n[nH]c4ccc(OC5(C)CC5)cc34)ncn2)C[C@H](C)O1 | cell-free assay, competition with immobilised ligand | 0.1 µM | 91% |
| C[C@@H]1CCN(c2nccc(-c3cnn4ncccc34)n2)C1 | binding | 1 µM | 72% |
| CNC(=O)[C@@H]1CC[C@@H](n2c(-c3ccc4cnccc4c3)nc3ccc(C(=O)NCc4cccc(C(N)=O)c4)cc32)C1 | binding, competition with immobilised ligand | 1 µM | 99% |
| C[C@H](c1cccc(C#N)c1)n1cc(Cl)cc(C(N)=O)c1=N | cell-free assay, competition with immobilised ligand | 1 µM | 100% |
| O=C(c1ccc(Nc2nccc(-c3cc4ccccc4s3)n2)cc1)N1CCC(N2CCCC2)CC1 | binding, competition with immobilised ligand | 1 µM | 64% |
| CN(CCCC(F)(F)F)c1nccc(-c2cnn3ncccc23)n1 | binding | 1 µM | 100% |
| Nc1ncc2c(n1)-c1c([nH]c3ccc(C#CC4CC4)cc13)CCCC2 | binding, competition with immobilised ligand | 1 µM | 100% |
| CN(C)C(=O)Cn1cc(-c2nc([C@@](C)(c3ccc(-c4cnc(N)nc4)cc3)C3CC3)no2)cn1 | cell-free assay, competition with immobilised ligand | 1 µM | 80% |
| COc1ccnn2ncc(-c3ccnc(N(C)C)n3)c12 | binding | 1 µM | 82% |
| CCS(=O)(=O)c1cc2cc(C[C@@](O)(CC(C)(C)c3ccc(F)cc3C(N)=O)C(F)(F)F)[nH]c2cn1 | cell-free assay, competition with immobilised ligand | 1 µM | 100% |
| CN(C)c1nccc(-c2cnn3ncccc23)n1 | binding | 1 µM | 86% |
| O=C(NCCCN1CCOCC1)c1ccc(Nc2nccc(-c3cc4ccccc4s3)n2)cc1 | binding, competition with immobilised ligand | 1 µM | 33% |
| CNC(=O)Nc1ccc2c(c1)[C@@]1(CC2)OC(=O)N(CC(=O)N(Cc2ccc(F)cc2)[C@@H](C)C(F)(F)F)C1=O | cell-free assay, competition with immobilised ligand | 1 µM | 100% |
| Cc1cnn2ncc(-c3ccnc(N(C)C)n3)c2c1 | binding | 1 µM | 95% |
